Results reported in ChEMBL document CHEMBL1152649, “Synthesis, cytotoxicity and human telomerase inhibition activities of a series of 1,2-heteroannelated anthraquinones and anthra[1,2-d]imidazole-6,11-dione homologues” (2009).
The source made the active and inactive calls. The rule behind the calls is not given here.

What was measured:
MDA-MB-231 = test: Growth inhibition of human MDA-MB-231 cells; type: functional
In short: (§1)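 NCI 60 cancer cell line screen run per the Developmental Therapeutics Program protocol. Dose–response curves were plotted against log10 drug concentration for each cell line within its subpanel, and mean graph midpoint values were calculated.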

BT-549 = test: Growth inhibition of human BT549 cells; type: functional; in short: as §1
[1] = Cytotoxicity against human H1299 cells at 1 uM after 48 hrs by MTT assay; type: functional; conditions: NCI-H1299, 48 h
In short: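 H1299 non-small cell lung cancer cells were grown in RPMI 1640 with 10% FBS, penicillin and streptomycin at 37 °C under 5% CO2. About 2 × 10³ cells per well were seeded and left 24 h. Compounds were dissolved fresh in DMSO, diluted into complete medium and applied for 48 h. MTT was then added for 4 h at 37 °C, followed by lysis buffer (20% SDS, 50% DMF) for 16 h, and absorbance was read at 550 nm.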

[2] = target: Telomerase reverse transcriptase (Homo sapiens) (UniProt O14746); test: Inhibition of telomerase in human H1299 cells up to 100 uM by TRAP assay; type: cell-based
Sequence of Telomerase reverse transcriptase (Homo sapiens) (O14746 whole entry): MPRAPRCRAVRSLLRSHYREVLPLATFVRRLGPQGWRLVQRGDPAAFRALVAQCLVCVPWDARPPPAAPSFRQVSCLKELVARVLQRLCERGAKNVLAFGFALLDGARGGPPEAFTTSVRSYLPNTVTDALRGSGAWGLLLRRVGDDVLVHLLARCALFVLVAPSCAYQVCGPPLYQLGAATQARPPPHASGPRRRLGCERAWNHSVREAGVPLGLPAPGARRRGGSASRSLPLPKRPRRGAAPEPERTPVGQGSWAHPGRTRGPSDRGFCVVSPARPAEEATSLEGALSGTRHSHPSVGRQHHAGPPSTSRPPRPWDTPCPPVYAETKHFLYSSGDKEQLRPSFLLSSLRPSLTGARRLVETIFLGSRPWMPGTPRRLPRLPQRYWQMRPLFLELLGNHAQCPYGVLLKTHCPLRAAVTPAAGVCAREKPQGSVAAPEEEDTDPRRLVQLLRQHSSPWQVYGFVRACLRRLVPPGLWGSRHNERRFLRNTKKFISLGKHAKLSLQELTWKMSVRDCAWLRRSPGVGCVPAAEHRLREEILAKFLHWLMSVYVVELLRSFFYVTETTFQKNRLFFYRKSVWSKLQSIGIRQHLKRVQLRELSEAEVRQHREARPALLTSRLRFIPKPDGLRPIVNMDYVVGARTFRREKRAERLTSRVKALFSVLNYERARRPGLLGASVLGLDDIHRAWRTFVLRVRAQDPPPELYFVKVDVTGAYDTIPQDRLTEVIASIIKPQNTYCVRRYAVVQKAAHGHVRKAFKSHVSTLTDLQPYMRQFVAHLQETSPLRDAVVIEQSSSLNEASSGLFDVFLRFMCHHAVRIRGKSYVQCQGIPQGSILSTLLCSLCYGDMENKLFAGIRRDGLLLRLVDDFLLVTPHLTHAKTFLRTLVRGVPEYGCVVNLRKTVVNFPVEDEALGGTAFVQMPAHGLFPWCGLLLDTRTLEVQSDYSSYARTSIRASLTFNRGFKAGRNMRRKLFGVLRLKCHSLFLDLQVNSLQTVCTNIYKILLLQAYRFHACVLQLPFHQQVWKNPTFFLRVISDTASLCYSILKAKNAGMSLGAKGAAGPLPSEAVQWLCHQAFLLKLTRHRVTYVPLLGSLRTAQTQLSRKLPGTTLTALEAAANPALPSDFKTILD
In short: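 PCR-based telomeric repeat amplification protocol (TRAP). The telomerase source was total lysate of H1299 lung cancer cells, with protein measured against BSA standards. Controls were extract without inhibitor and RNase A-treated extract.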

HOP-62 [3] = test: Antiproliferative activity against human HOP62 cells assessed as cell growth at 10 uM; type: functional; conditions: read-out: Activity
In short: (§2)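 NCI 60 cell line panel, single-dose screen (10^-5 M) run by the developmental therapeutics program protocol. Results are given as growth percent of treated cells relative to untreated control cells for each line.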

OVCAR-5 = test: Antiproliferative activity against human OVCAR5 cells assessed as cell growth at 10 uM; type: functional; conditions: read-out: Activity; in short: as §2
K562 [4] = test: Antiproliferative activity against human K562 cells assessed as cell growth at 10 uM; type: functional; conditions: read-out: Activity; in short: as §2
[5] = Antiproliferative activity against human RPMI8266 cells assessed as cell growth at 10 uM; type: functional; conditions: read-out: Activity; in short: as §2
SN12C = test: Antiproliferative activity against human SN12C cells assessed as cell growth at 10 uM; type: functional; conditions: read-out: Activity; in short: as §2
SK-MEL-2 = test: Antiproliferative activity against human SK-MEL-2 cells assessed as cell growth at 10 uM; type: functional; conditions: read-out: Activity; in short: as §2
UACC-257 = test: Antiproliferative activity against human UACC257 cells assessed as cell growth at 10 uM; type: functional; conditions: read-out: Activity
In short: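 NCI 60 cell line panel, single dose (10^-5 M), run per the Developmental Therapeutics Program protocol (one dose mean graph). Each result is the growth percentage of treated cells relative to untreated control cells.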

DU-145 [6] = test: Antiproliferative activity against human DU145 cells assessed as cell growth at 10 uM; type: functional; conditions: read-out: Activity; in short: as §2
SF-539 = test: Antiproliferative activity against human SF539 cells assessed as cell growth at 10 uM; type: functional; conditions: read-out: Activity; in short: as §2
SNB-19 [7] = test: Antiproliferative activity against human SNB19 cells assessed as cell growth at 10 uM; type: functional; conditions: read-out: Activity; in short: as §2
K562 [8] = test: Growth inhibition of human K562 cells; type: functional; in short: as §1
A549 = test: Growth inhibition of human A549 cells; type: functional; in short: as §1
HOP-62 [9] = test: Growth inhibition of human HOP62 cells; type: functional; in short: as §1
NCI-H322M = test: Growth inhibition of human NCI-H322M cells; type: functional; in short: as §1
NCI-H460 = test: Growth inhibition of human NCI-H460 cells; type: functional; in short: as §1
HCT-15 = test: Growth inhibition of human HCT15 cells; type: functional; in short: as §1
KM12 [10] = test: Growth inhibition of human KM12 cells; type: functional; in short: as §1
SW-620 = test: Growth inhibition of human SW620 cells; type: functional
In short: (§3)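 Assayed in the NCI 60 human cancer cell line panel under the Developmental Therapeutics Program protocol. For each line, dose–response curves were plotted against log10 drug concentration. In the one-dose screen at 10^-5 M, growth was given as percent of untreated control cells, and mean graph midpoint values were averaged.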

SF-268 = test: Growth inhibition of human SF268 cells; type: functional; in short: as §3
SNB-19 [11] = test: Growth inhibition of human SNB19 cells; type: functional; in short: as §3
U-251 = test: Growth inhibition of human U251 cells; type: functional; in short: as §3
MDA-MB-435 = test: Growth inhibition of human MDA-MB-435 cells; type: functional; in short: as §1
UACC-62 = test: Growth inhibition of human UACC62 cells; type: functional; in short: as §3
OVCAR-3 = test: Growth inhibition of human OVCAR-3 cells; type: functional; in short: as §1
OVCAR-4 = test: Growth inhibition of human OVCAR4 cells; type: functional; in short: as §1
786-0 = test: Growth inhibition of human 786-0 cells; type: functional; in short: as §1
A498 = test: Growth inhibition of human A498 cells; type: functional; in short: as §1
ACHN = test: Growth inhibition of human ACHN cells; type: functional; in short: as §1
PC-3 = test: Growth inhibition of human PC3 cells; type: functional; in short: as §3
DU-145 [12] = test: Growth inhibition of human DU145 cells; type: functional; in short: as §1
NCI-H226 = test: Antiproliferative activity against human NCI-H226 cells assessed as cell growth at 10 uM; type: functional; conditions: read-out: Activity; in short: as §2
COLO 205 = test: Antiproliferative activity against human COLO205 cells assessed as cell growth at 10 uM; type: functional; conditions: read-out: Activity; in short: as §2
KM12 [13] = test: Antiproliferative activity against human KM12 cells assessed as cell growth at 10 uM; type: functional; conditions: read-out: Activity; in short: as §2
[14] = target: Telomerase reverse transcriptase (Homo sapiens) (UniProt O14746); test: Inhibition of TERT in human H1299 cells assessed as residual transcriptional activity at 1 uM after 24 hrs by SEAP reporter gene assay; values are per cent of control
[15] = read-out: LC50 (the source's name)

## O=C1c2ccccc2C(=O)c2c1ccc1nsnc21
MDA-MB-231
  GI50: 1.75 µM
  LC50 (concentration killing 50% of cells): > 100 µM
  TGI: 5.9 µM
BT-549
  GI50: 1.63 µM
  LC50: 6.01 µM
  TGI: 3.13 µM
[1]
  viability at 1 µM: 40%
[2]
  inhibition: inactive
HOP-62 [3]
  growth at 10 µM: -100%
OVCAR-5
  growth at 10 µM: -20.1%
K562 [4]
  growth at 10 µM: 49.6%
[5]
  growth at 10 µM: -28%
SN12C
  growth at 10 µM: -73.3%
SK-MEL-2
  growth at 10 µM: -73.2%
UACC-257
  growth at 10 µM: -83.1%
DU-145 [6]
  growth at 10 µM: 40.8%
SF-539
  growth at 10 µM: -47.1%
SNB-19 [7]
  growth at 10 µM: 79%
K562 [8]
  GI50: 1.92 µM
  LC50: 41.2 µM
  TGI: 15.9 µM
A549
  GI50: 14.7 µM
  TGI: 36.6 µM
A549; [15]
  CC50: 91 µM
HOP-62 [9]
  GI50: 1.28 µM
  TGI: 3.31 µM
HOP-62 [9]; [15]
  CC50: 8.53 µM
NCI-H322M
  GI50: 17.4 µM
  TGI: 47.8 µM
NCI-H322M; [15]
  CC50: > 100 µM
NCI-H460
  GI50: 3.27 µM
  TGI: 14.3 µM
NCI-H460; [15]
  CC50: 47.3 µM
HCT-15
  GI50: 1.71 µM
  TGI: 3.72 µM
HCT-15; [15]
  CC50: 8.12 µM
KM12 [10]
  GI50: 1.96 µM
  TGI: 5.54 µM
KM12 [10]; [15]
  CC50: 59.7 µM
SW-620
  GI50: 1.79 µM
  TGI: 3.5 µM
SW-620; [15]
  CC50: 6.84 µM
SF-268
  GI50: 2.17 µM
  TGI: 5.77 µM
SF-268; [15]
  CC50: 27.7 µM
SNB-19 [11]
  GI50: 2.28 µM
  TGI: 5.82 µM
SNB-19 [11]; [15]
  CC50: 26 µM
U-251
  GI50: 1.61 µM
  TGI: 2.96 µM
U-251; [15]
  CC50: 5.44 µM
MDA-MB-435
  GI50: 1.91 µM
  TGI: 3.31 µM
MDA-MB-435; [15]
  CC50: 5.76 µM
UACC-62
  GI50: 1.45 µM
  TGI: 2.9 µM
UACC-62; [15]
  CC50: 5.79 µM
OVCAR-3
  GI50: 0.55 µM
  TGI: 2.46 µM
OVCAR-3; [15]
  CC50: 11.1 µM
OVCAR-4
  GI50: 0.65 µM
  TGI: 2.17 µM
OVCAR-4; [15]
  CC50: 5.57 µM
786-0
  GI50: 6.17 µM
  TGI: 19.3 µM
786-0; [15]
  CC50: 50.4 µM
A498
  GI50: 12.4 µM
  TGI: 25.4 µM
A498; [15]
  CC50: 52 µM
ACHN
  GI50: 1.46 µM
  TGI: 2.77 µM
ACHN; [15]
  CC50: 5.27 µM
PC-3
  GI50: 3.23 µM
  TGI: > 100 µM
PC-3; [15]
  CC50: > 100 µM
DU-145 [12]
  GI50: 1.67 µM
  TGI: 3.24 µM
DU-145 [12]; [15]
  CC50: 6.27 µM
NCI-H226
  growth at 10 µM: 97.8%
COLO 205
  growth at 10 µM: 112%
KM12 [13]
  growth at 10 µM: 98.6%
[14]
  residual activity: 89%
